Active and inactive are the calls of the source. The rule behind the calls is not given here.

The record followed here is ChEMBL document CHEMBL1158390, “Photo-inducible cytotoxic and clastogenic activities of 3,6-di-substituted acridines obtained by acylation of proflavine” (Eur J Med Chem, 2009).

In data set [1] the test system is CHO. Put plainly: Phototoxicity in transformed CHO cells after 24 hrs incubation in dark by WST1 assay. As to conditions: Cricetulus griseus, light or radiation study. The class given is functional, cell-based. The gist of the method: (§1)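 CHO cells (50,000/well, McCoy's 5A with 10% FCS) grown 24 h, then dosed with a concentration range in duplicate (DMSO under 0.5% final). Either kept dark or irradiated at once (4.5 J/cm²: 0.36 UVA plus 4.14 visible, 750 W m⁻²), then 24 h at 37 °C. After PBS washes, 20 min with WST1 and absorbance read at 450 nm. IC50 is the 50% drop versus control.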
(Formazan colour is commonly taken as a measure of viable cells.)

For data set [2], the system named is CHO. The data set is described as follows: Phototoxicity in transformed CHO cells after 24 hrs of UV irradiation by WST1 assay. Type of data set: functional, cell-based. Conditions: Cricetulus griseus, light or radiation study. The gist of the method:
as §1

Data set [3] in a line: Phototoxicity in normal human keratinocytes after 24 hrs incubation in dark by WST1 assay. Conditions: Keratinocyte, light or radiation study. Type of data set: cell-based.
The nature of data set [4]: Phototoxicity in normal human keratinocytes after 24 hrs of UV irradiation by WST1 assay. Type of data set: cell-based. Conditions: Keratinocyte, light or radiation study.
In data set [5] the test system is CHO-K1. The data set is described as follows: Clastogenic activity in CHOK1 cells assessed as lowest drug concentration required to increase number of micronucleated cells after 3 hrs incubation in dark by micronucleus assay. Type of data set: functional, Cricetulus griseus. The gist of the method:
(§2)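 CHO-K1 cells (50,000, chamber slides) grown 24 h, then dosed with a concentration range in duplicate, either kept dark or irradiated at once (4.5 J/cm², 1 min, 320–800 nm, 750 W m⁻², samples held at 4 °C). Exposure 3 h at 37 °C, then 5 μg/mL cytochalasin B for 24 h. Methanol fixation, Giemsa staining, 2000 binucleated cells per concentration scored at doses giving under 50% toxicity. χ² test against control. MCC is the lowest concentration giving a significant increase.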

Data set [6] has as its system CHO-K1. The data set is described as follows: Clastogenic activity in CHOK1 cells assessed as lowest drug concentration required to increase number of micronucleated cells after 3 hrs of UV irradiation by micronucleus assay. Type of data set: functional, Cricetulus griseus. A digest of the protocol: as §2
The test system of data set [7] is CHO. The data set is described as follows: Ratio of IC50 for transformed CHO cells incubated in dark to IC50 for transformed CHO cells incubated under UV irradiation. The class given is functional, Cricetulus griseus.
Data set [8] in a line: Ratio of IC50 for normal human keratinocytes incubated in dark to IC50 for normal human keratinocytes incubated under UV irradiation. Type of data set: cell-based, Keratinocyte. As to conditions: read-out: Ratio IC50.
For data set [9], the system named is CHO-K1. The data set is described as follows: Clastogenic activity in CHOK1 cells assessed as induction of chromosomal mutation and misaggregation at 15 uM incubated in dark for 3 hrs by micronucleus assay in presence of protective antioxidant mannitol treated 2 hrs before compound addition. The class given is functional, cell-based. As to conditions: Cricetulus griseus. A digest of the protocol: (§3)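 CHO-K1 cells (50,000, chamber slides, McCoy's 5A with 10% FCS) grown 24 h, then given 2 mM mannitol for 2 h at 37 °C. Then either dark treatment or irradiation at 4.5 J/cm² (UVA-visible 320–800 nm, 750 W m⁻²). Exposure 3 h at 37 °C, then 5 μg/mL cytochalasin B for 24 h. Giemsa staining; binucleated cells scored for micronuclei at 1000×.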

The test system of data set [10] is CHO-K1. Put plainly: Clastogenic activity in CHOK1 cells assessed as induction of chromosomal mutation and misaggregation at 0.15 uM after 3 hrs of 4.5 J/cm'2 UV irradiation by micronucleus assay in presence of protective antioxidant mannitol treated 2 hrs before compound addition. As to conditions: Cricetulus griseus. Type of data set: functional, cell-based. The gist of the method: as §3

One may read the IC50 as the concentration that gives 50% inhibition. Low values mean higher potency, high ones lower potency. As to `CC(=O)Nc1ccc2cc3ccc(NC(C)=O)cc3nc2c1`, the IC50 in the data set with CHO [1] was above 50 µM; in the data set with CHO [2], 37.2 µM; in data set [3] it was above 50 µM; in data set [4] it was 41.2 µM. The Activity in the data set on CHO-K1 [5] is 11.01 µM; in the data set with CHO-K1 [6], 0.24 µM.
Consider `O=C(Nc1ccc2cc3ccc(NC(=O)c4ccc(Cl)cc4)cc3nc2c1)c1ccc(Cl)cc1`, for which the 50% inhibitory concentration (IC50) is above 50 µM in the data set on CHO [1], 0.94 µM in the data set on CHO [2], above 50 µM in data set [3] and 5.4 µM in data set [4]. For the same compound, the Activity in the data set with CHO-K1 [5] was determined as 2.38 µM; with CHO-K1 [6], 0.12 µM.
As to `O=C(Nc1ccc2cc3ccc(NC(=O)c4ccc(Cl)c(Cl)c4)cc3nc2c1)c1ccc(Cl)c(Cl)c1`, the concentration for half-maximal inhibition (IC50) (with CHO [1]; with CHO [2]; in data set [3]; in data set [4]) was above 50 µM throughout. For the same compound, the result in the data set on CHO-K1 [5] (Cricetulus griseus) and with CHO-K1 [6] (Cricetulus griseus) was inactive.
On to `Cc1ccc(C(=O)Nc2ccc3cc4ccc(NC(=O)c5ccc(C)cc5)cc4nc3c2)cc1`, for which the half-maximal inhibitory concentration (IC50) in the data set with CHO [1] is 43.1 µM; in the data set with CHO [2], 1.34 µM; in data set [3], above 50 µM; in data set [4] it was 4.04 µM. For the same compound, the results for the Activity with CHO-K1 [5] and with CHO-K1 [6] were 2.11 µM and 0.02 µM, respectively.
For the compound `O=C(Nc1ccc2cc3ccc(NC(=O)c4cc(C(F)(F)F)cc(C(F)(F)F)c4)cc3nc2c1)c1cc(C(F)(F)F)cc(C(F)(F)F)c1`, the IC50 (in the data set on CHO [1]; in the data set with CHO [2]; in [3]; in data set [4]) was above 50 µM each time. Also, the outcome with CHO-K1 [5] (Cricetulus griseus) and in the data set on CHO-K1 [6] (Cricetulus griseus) was inactive.
Turning to `O=C(Nc1ccc2cc3ccc(NC(=O)c4ccccc4)cc3nc2c1)c1ccccc1`, the IC50 in the data set on CHO [1] is 23.8 µM; with CHO [2], 0.26 µM; in data set [3], above 50 µM; in [4] it was 0.33 µM. The “Ratio IC50” value in the data set on CHO [7] came to 90. Also, the selectivity ratio in [8] was found to be 100. Besides, the result with CHO-K1 [5] (Cricetulus griseus) and with CHO-K1 [6] (Cricetulus griseus) was inactive.
As to `COc1ccc(C(=O)Nc2ccc3cc4ccc(NC(=O)c5ccc(OC)cc5)cc4nc3c2)cc1`, the half-inhibitory concentration (IC50) was 45.2 µM in the data set on CHO [1], 43.4 µM with CHO [2], above 50 µM in data set [3] and above 50 µM in [4]. Besides, the outcome in the data set on CHO-K1 [5] (Cricetulus griseus) and with CHO-K1 [6] (Cricetulus griseus) was inactive.
Consider `COC(=O)Nc1ccc2cc3ccc(NC(=O)OC)cc3nc2c1`, for which the IC50 in the data set on CHO [1] was 15.8 µM; in the data set with CHO [2], 3.8 µM; in [3], above 50 µM; in data set [4], 8.1 µM. The Activity in the data set with CHO-K1 [5] turned out to be 0.47 µM; with CHO-K1 [6], 0.21 µM.
For the compound `CCC(=O)Nc1ccc2cc3ccc(NC(=O)CC)cc3nc2c1`, the half-maximal inhibitory concentration (IC50) in the data set with CHO [1] is above 50 µM; in the data set on CHO [2], 2.9 µM; in data set [3] it was above 50 µM; in data set [4], 2.4 µM. The Activity in the data set on CHO-K1 [5] turned out to be 1.15 µM; in the data set with CHO-K1 [6], 0.03 µM.
`CC(C)(C)OC(=O)Nc1ccc2cc3ccc(NC(=O)OC(C)(C)C)cc3nc2c1`: the half-inhibitory concentration (IC50) was 6.1 µM in the data set with CHO [1], 0.12 µM in the data set with CHO [2], above 50 µM in data set [3] and 0.14 µM in data set [4]. For the same compound, in [8], the selectivity ratio was 100. The outcome with CHO-K1 [5] (Cricetulus griseus) and with CHO-K1 [6] (Cricetulus griseus) was inactive.
For the compound `Nc1ccc(C(=O)Nc2ccc3cc4ccc(NC(=O)c5ccc(N)cc5)cc4nc3c2)cc1`, the concentration for half-maximal inhibition (IC50) (in the data set on CHO [1]; in the data set with CHO [2]; in data set [3]; in data set [4]) was above 50 µM throughout. In the data set on CHO-K1 [5] (Cricetulus griseus), the result was inactive. Besides, the Activity in the data set on CHO-K1 [6] turned out to be 0.13 µM.
As for `CC(C)(C)C(=O)Nc1ccc2cc3ccc(NC(=O)C(C)(C)C)cc3nc2c1`, the IC50 with CHO [1] was 0.11 µM; in the data set on CHO [2] it was 0.1 µM; in data set [3] it was 3.28 µM; in data set [4] it was 4.69 µM. The outcome in the data set on CHO-K1 [5] (Cricetulus griseus) and in the data set on CHO-K1 [6] (Cricetulus griseus) was inactive.
Consider `O=C(Nc1ccc2cc3ccc(NC(=O)c4ccc(F)cc4)cc3nc2c1)c1ccc(F)cc1`, for which the IC50 (in the data set with CHO [1]; in the data set with CHO [2]; in data set [3]; in data set [4]) was above 50 µM throughout. Besides, the result with CHO-K1 [5] (Cricetulus griseus) was inactive. Moreover, the Activity with CHO-K1 [6] turned out to be 1.81 µM.
As for `O=C(Nc1ccc2cc3ccc(NC(=O)c4ccc([N+](=O)[O-])cc4)cc3nc2c1)c1ccc([N+](=O)[O-])cc1`, the IC50 is 40.2 µM in the data set with CHO [1], above 50 µM in the data set on CHO [2], above 50 µM in [3] and above 50 µM in data set [4]. Also, the outcome in the data set on CHO-K1 [5] (Cricetulus griseus) and in the data set with CHO-K1 [6] (Cricetulus griseus) was inactive.
Regarding `O=C(Nc1ccc2cc3ccc(NC(=O)c4cccc5ccccc45)cc3nc2c1)c1cccc2ccccc12`, the IC50 was 42.3 µM in the data set on CHO [1], 0.32 µM in the data set with CHO [2], above 50 µM in data set [3] and 24.1 µM in data set [4]. The “Ratio IC50” value with CHO [7] is listed as 130. Further, the result in the data set on CHO-K1 [5] (Cricetulus griseus) was inactive. The Activity in the data set with CHO-K1 [6] worked out at 0.13 µM.
`Nc1ccc2cc3ccc(N)cc3nc2c1` [PROFLAVINE]: the concentration for half-maximal inhibition (IC50) with CHO [1] is 1.1 µM; with CHO [2], 0.52 µM; in [3], above 50 µM; in data set [4], above 50 µM. Further, the Activity in the data set on CHO-K1 [5] amounted to 0.005 µM; in the data set with CHO-K1 [6] it was 0.004 µM.
As for `N#Cc1ccc(C(=O)Nc2ccc3cc4ccc(NC(=O)c5ccc(C#N)cc5)cc4nc3c2)cc1`, the IC50 is above 50 µM in the data set on CHO [1], 3.46 µM with CHO [2], above 50 µM in data set [3] and 33.5 µM in [4]. The outcome with CHO-K1 [5] (Cricetulus griseus) was inactive. The Activity with CHO-K1 [6] amounted to 0.06 µM.
As to `O=C(Nc1ccc2cc3ccc(NC(=O)c4ccco4)cc3nc2c1)c1ccco1`, the IC50 was 2.5 µM in the data set with CHO [1], 16.4 µM with CHO [2], 34.1 µM in data set [3] and 19.3 µM in data set [4]. Also, the result with CHO-K1 [5] (Cricetulus griseus) and in the data set on CHO-K1 [6] (Cricetulus griseus) was inactive.
As to `CCCC(=O)Nc1ccc2cc3ccc(NC(=O)CCC)cc3nc2c1`, the IC50 with CHO [1] is 38.9 µM; with CHO [2], 1.34 µM; in data set [3], above 50 µM; in data set [4], 0.57 µM. For the same compound, in data set [8], the selectivity ratio was found to be 100. Moreover, the values for the Activity in the data set on CHO-K1 [5] and with CHO-K1 [6] were 1.01 µM and 0.007 µM, respectively. Further, the result in the data set with CHO-K1 [9] and with CHO-K1 [10] was Active.
